The source of these data is ChEMBL document CHEMBL2440089, “CoMFA studies and in vitro evaluation of some 3-substituted benzylthio quinolinium salts as anticryptococcal agents” (Bioorg Med Chem, 2013).

pIC50: −log10 of the molar value.

Series [1] relates to Vero. Description: Cytotoxicity against african green monkey Vero cells after 48 hrs by Neutral Red dye assay. Particulars: chlorocebus sabaeus. In kind it is cell-based. Summed up:
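Kidney […] (VERO) cells were seeded at 25,000 cells/well and incubated for 24 h, then exposed to samples for 48 h. Viable cells were counted by Neutral Red dye uptake. IC50 was taken from growth-inhibition versus concentration curves. Doxorubicin served as the positive control and DMSO as the vehicle control.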

Series [2] relates to Cryptococcus neoformans. Description: Antifungal activity against Cryptococcus neoformans ATCC 90113 by CLSI method. In kind it is functional, organism-based. The following applies: for pIC50: read-out: IC50; for IC50: read-out: pIC50 (converted). Summed up:
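Test samples in DMSO were serially diluted in saline and run in duplicate in Sabouraud dextrose broth, with final concentrations starting at 20 μg/mL. Absorbance at 530 nm was read before and after incubation. Each plate carried growth, solvent and media-blank controls, with amphotericin B as the drug control. IC50 (50% inhibition relative to controls) was obtained by curve fitting.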

The test system of series [3] is Vero. Description: Cytotoxicity against african green monkey Vero cells at 10 ug/ml after 48 hrs by Neutral Red dye assay. It is filed as cell-based. Particulars: chlorocebus sabaeus.

The compound `[I-].c1ccc(Sc2cc3ccccc3[n+](CCCCCC3CCCCC3)c2)cc1` registered an Activity in series [1] of 8.89 µM.
Regarding `Fc1cccc(Sc2cc3ccccc3[n+](CCCCCC3CCCCC3)c2)c1.[I-]`, in series [2], the pIC50 was 4.88 and the IC50 was 13200 nM. The Activity in series [1] was 1.23 µM.
The like results for `COc1cccc(Sc2cc3ccccc3[n+](CCCCCC3CCCCC3)c2)c1.[I-]` were, in that order, 4.73, 18500 nM and 8.22 µM.
In series [1], `Cc1ccccc1Sc1cc2ccccc2[n+](CCCCCC2CCCCC2)c1.[I-]` yielded an Activity of 7.53 µM.
On the same count and under the same terms, for `Cc1cccc(Sc2cc3ccccc3[n+](CCCCCC3CCCCC3)c2)c1.[I-]` the value was 6.96 µM; for `Cc1ccc(Sc2cc3ccccc3[n+](CCCCCC3CCCCC3)c2)cc1.[I-]`, 5.27 µM; for `Oc1ccccc1Sc1cc2ccccc2[n+](CCCCCC2CCCCC2)c1.[I-]`, 17.4 µM.
With `Oc1cccc(Sc2cc3ccccc3[n+](CCCCCC3CCCCC3)c2)c1.[I-]`, the Activity result in series [3] is “Non-toxic”. Also, in series [2], the pIC50 is 5.63 and the IC50 is 2340 nM.
Regarding `Oc1ccc(Sc2cc3ccccc3[n+](CCCCCC3CCCCC3)c2)cc1.[I-]`, the Activity result in series [3] is reported as “Non-toxic”.
For `FC(F)(F)c1ccccc1Sc1cc2ccccc2[n+](CCCCCC2CCCCC2)c1.[I-]`, in series [3], the Activity entry is recorded as “Non-toxic”. In series [2], the pIC50 is 5.43 and the IC50 was 3740 nM.
Consider `FC(F)(F)c1cccc(Sc2cc3ccccc3[n+](CCCCCC3CCCCC3)c2)c1.[I-]`, for which the Activity entry in series [3] is reported as “Non-toxic”.
On the same count and under the same terms, for `FC(F)(F)c1ccc(Sc2cc3ccccc3[n+](CCCCCC3CCCCC3)c2)cc1.[I-]` the value was “Non-toxic”.
Consider `COc1ccc(Sc2cc3ccccc3[n+](CCCCCC3CCCCC3)c2)cc1.[I-]`, for which, in series [2], the pIC50 was 6.14 and the IC50 was 731 nM. Also, the Activity in series [1] was 7.67 µM.
With `[I-].c1ccc(CSc2cc3ccccc3[n+](CCCCCC3CCCCC3)c2)cc1`, the Activity entry in series [3] is “Non-toxic”. Moreover, in series [2], the pIC50 was 6.52 and the IC50 was 301 nM.
In the same order, the values of `Clc1ccccc1CSc1cc2ccccc2[n+](CCCCCC2CCCCC2)c1.[I-]` are “Non-toxic”, 5.87 and 1350 nM.
Turning to `Clc1ccc(CSc2cc3ccccc3[n+](CCCCCC3CCCCC3)c2)cc1.[I-]`, in series [2], the pIC50 is 7.06 and the IC50 was 88.3 nM. The compound further displayed an Activity in series [1] of 2.3 µM.
In the same order, the values of `Cc1cccc(CSc2cc3ccccc3[n+](CCCCCC3CCCCC3)c2)c1.[I-]` are 6.11, 769 nM and 4.95 µM.
The like results for `Cc1ccc(CSc2cc3ccccc3[n+](CCCCCC3CCCCC3)c2)cc1.[I-]` were, in that order, 6.34, 458 nM and 6.78 µM.
The like results for `FC(F)(F)c1ccc(CSc2cc3ccccc3[n+](CCCCCC3CCCCC3)c2)cc1.[I-]` were, in that order, 6.38, 417 nM and 7.94 µM.
`[I-].[O-][S+](c1ccc(F)cc1)c1cc2ccccc2[n+](CCCCCc2ccccc2)c1` (stereo not given): the Activity result in series [3] was “Non-toxic”. In series [2], the pIC50 is 4.56 and the IC50 is 27500 nM.
In the same order, the values of `[I-].[O-][S+](c1cccc(C(F)(F)F)c1)c1cc2ccccc2[n+](CCCCCc2ccccc2)c1` (stereo not given) are “Non-toxic”, 4.96 and 10900 nM.
With `[I-].[O-][S+](c1cc2ccccc2[n+](CCCCCc2ccccc2)c1)c1ccccc1C(F)(F)F` (stereo not given), in series [3], the Activity entry is “Non-toxic”. Also, in series [2], the pIC50 was 5.03 and the IC50 is 9250 nM.
As to `[I-].[O-][S+](c1cc2ccccc2[n+](CCCCCc2ccccc2)c1)c1ccccc1Br` (stereo not given), in series [3], the Activity entry is given as “Non-toxic”. Further, in series [2], the pIC50 is 5.04 and the IC50 was 9080 nM.
For `[I-].[O-][S+](c1ccc(Br)cc1)c1cc2ccccc2[n+](CCCCCc2ccccc2)c1` (stereo not given), the Activity entry in series [3] is recorded as “Non-toxic”. Besides, in series [2], the pIC50 is 4.83.
In the case of `[I-].[O-][S+](c1ccc(C(F)(F)F)cc1)c1cc2ccccc2[n+](CCCCCc2ccccc2)c1` (stereo not given), the pIC50 in series [2] was 5.00. Further, the Activity in series [1] was found to be 21.4 µM.
`Oc1ccc(CSc2cc3ccccc3[n+](CCCCCC3CCCCC3)c2)cc1.[I-]`: the Activity result in series [3] is listed as “Non-toxic”. Further, in series [2], the pIC50 is 5.04 and the IC50 was 9040 nM.
With `CC(C)(C)c1ccc(CSc2cc3ccccc3[n+](CCCCCC3CCCCC3)c2)cc1.[I-]`, the Activity entry in series [3] is “Non-toxic”. In series [2], the pIC50 was 6.05 and the IC50 is 883 nM.
Consider `Fc1ccccc1CSc1cc2ccccc2[n+](CCCCCC2CCCCC2)c1.[I-]`, for which the Activity entry in series [3] is “Non-toxic”. In series [2], the pIC50 is 6.02 and the IC50 is 948 nM.
With `Fc1cccc(CSc2cc3ccccc3[n+](CCCCCC3CCCCC3)c2)c1.[I-]`, the Activity entry in series [3] is listed as “Non-toxic”. In series [2], the pIC50 is 6.15 and the IC50 was 711 nM.
In the same order, the values of `Fc1ccc(CSc2cc3ccccc3[n+](CCCCCC3CCCCC3)c2)cc1.[I-]` are “Non-toxic”, 6.17 and 678 nM.
With `COc1ccccc1CSc1cc2ccccc2[n+](CCCCCC2CCCCC2)c1.[I-]`, in series [3], the Activity entry is listed as “Non-toxic”. Moreover, in series [2], the pIC50 was 6.21 and the IC50 was 624 nM.
In the same order, the values of `COc1cccc(CSc2cc3ccccc3[n+](CCCCCC3CCCCC3)c2)c1.[I-]` are “Non-toxic”, 6.22 and 607 nM.
The like results for `COc1ccc(CSc2cc3ccccc3[n+](CCCCCC3CCCCC3)c2)cc1.[I-]` were, in that order, “Non-toxic”, 5.67 and 2150 nM.
The like results for `Brc1ccccc1CSc1cc2ccccc2[n+](CCCCCC2CCCCC2)c1.[I-]` were, in that order, “Non-toxic”, 5.95 and 1130 nM.
On to `Brc1cccc(CSc2cc3ccccc3[n+](CCCCCC3CCCCC3)c2)c1.[I-]`, for which the Activity entry in series [3] is “Non-toxic”. Moreover, in series [2], the pIC50 is 6.44 and the IC50 is 361 nM.
The like results for `Brc1ccc(CSc2cc3ccccc3[n+](CCCCCC3CCCCC3)c2)cc1.[I-]` were, in that order, “Non-toxic”, 6.43 and 370 nM.
For the compound `C[C@@H]1[C@H](O)[C@@H](C)/C=C/C=C/C=C/C=C/C=C/C=C/C=C/[C@H](O[C@@H]2O[C@H](C)[C@@H](O)[C@H](N)[C@@H]2O)C[C@@H]2O[C@](O)(C[C@@H](O)C[C@@H](O)[C@H](O)CC[C@@H](O)C[C@@H](O)CC(=O)O[C@H]1C)C[C@H](O)[C@H]2C(=O)O` [AMPHOTERICIN B], the pIC50 in series [2] is 6.37. Moreover, in series [1], the Activity was found to be 7.03 µM.
As to `C[n+]1c2ccccc2cc2[n-]c3ccccc3c21` [CRYPTOLEPINE], in series [2], the pIC50 was 4.36 and the IC50 was 43300 nM. For the same compound, in series [1], the Activity was 8.88 µM.
